MIC data for ten compounds are collected here from ChEMBL document CHEMBL1137088, “Distamycin analogues with enhanced lipophilicity: synthesis and antimicrobial activity” (2004).

The subject of test [1] is Aspergillus nidulans. Put plainly: Antifungal activity against Aspergillus nidulans CABI 0160037 strain. It is filed as functional.
Test [2] deals with Staphylococcus aureus. Put plainly: Antibacterial activity against methicillin-resistant Staphylococcus aureus (MRSA) PHLS M1 strain. It is filed as functional. The procedure, abridged: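 Read-out is the minimum inhibitory concentration, reported in µM. Amoxycillin is tested alongside as the reference antibiotic.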
The test system of test [3] is Mycolicibacterium fortuitum. Kind of test: Antibacterial activity against Mycobacterium fortuitum NCTC 10394 strain. It is filed as functional.
Test [4] relates to Escherichia coli. Put plainly: Antibacterial activity against Escherichia coli NCTC 9001 strain. It is filed as functional, organism-based.
The subject of test [5] is Aspergillus niger. Kind of test: Antifungal activity against Aspergillus niger IMI17454 strain. The note with it: Aspergillus niger; read-out: MIC. It is filed as functional.
The nature of test [6]: Antibacterial activity against Proteus vulgaris NCTC 4175 strain; na = not active. It is filed as functional.
Test [7] deals with Staphylococcus aureus. Put plainly: Antibacterial activity against Staphylococcus aureus NCTC 6571 strain. It is filed as functional.
Test [8] concerns Klebsiella aerogenes. Kind of test: Antibacterial activity against Klebsiella aerogenes WRL CN 345 strain. The note with it: Klebsiella aerogenes, WRL CN 375; read-out: MIC. It is filed as functional, WRL CN 375.
A short description of test [9]: Antibacterial activity against Enterobacter cloacae NCTC 10005 strain. It is filed as functional.
The test system of test [10] is Candida albicans. Put plainly: Antifungal activity against Candida albicans NCPF 3179 strain. It is filed as functional. The note with it: Candida albicans; read-out: MIC.
In test [11] the test system is Enterococcus faecalis. Put plainly: Antibacterial activity against Streptococcus faecalis NCTC 775 strain. It is filed as functional.
The test system of test [12] is Proteus vulgaris. Kind of test: Antibacterial activity against Proteus vulgaris NCTC 4175 strain. It is filed as functional.
Test [13] has as its system Enterobacter cloacae. Put plainly: Antibacterial activity against Enterobacter cloacae NCTC 10005 strain. It is filed as functional, organism-based.
Test [14] deals with Staphylococcus aureus. Put plainly: Antibacterial activity against Staphylococcus aureus NCTC 6571 strain; na = not active. It is filed as functional, organism-based.
Test [15] has as its system Staphylococcus aureus. Kind of test: Antibacterial activity against MRSA PHLS M1 strain; na = not active. It is filed as functional, organism-based.
Test [16] in a line: Antifungal activity against Candida albicans NCPF 3179 strain; na = not active. It is filed as functional.
The test system of test [17] is Aspergillus niger. Put plainly: Antifungal activity against Aspergillus niger IMI17454 strain; na = not active. It is filed as functional.
Test [18] relates to Klebsiella aerogenes. Put plainly: Antibacterial activity against Klebsiella aerogenes WRL CN 345 strain; na = not active. It is filed as functional, organism-based.
In test [19] the test system is Enterococcus faecalis. Kind of test: Antibacterial activity against Streptococcus faecalis NCTC 775 strain; na = not active. It is filed as functional, organism-based.

What is called MIC is the lowest concentration found to suppress growth.

In brackets after ≈: the same amount, converted by molar mass. Activity calls are given as the source filed them. The calls are words filed in the database; no cut-off is given here.

Turning to `CC(C)c1sc(NC(=O)c2cc(NC=O)cn2C)nc1C(=O)Nc1cc(C(=O)NCCCN(C)C)n(C)c1`, the MIC in [1] stood at 9.5 µM (≈ 5.16 µg/mL); in [2], 19.1 µM (≈ 10.4 µg/mL); in [3] it was 19 µM (≈ 10.3 µg/mL); in test [5], 38.1 µM (≈ 20.7 µg/mL); in test [7], 4.8 µM (≈ 2.6 µg/mL); in test [8] it was 38.1 µM (≈ 20.7 µg/mL). The figures for the MIC in test [9], in test [10] and in test [11] were 9.5 µM (≈ 5.16 µg/mL), 38.1 µM (≈ 20.7 µg/mL) and 9.5 µM (≈ 5.16 µg/mL), respectively. The MIC entry in test [4] and in test [6] was “inactive” throughout.
Take `CC(C)CCn1cc(NC(=O)c2cc(NC(=O)c3cc([N+](=O)[O-])cn3C)cn2C)cc1C(=O)Nc1cc(C(=O)NCCCN(C)C)n(C)c1`: the MIC in test [1] came to 25.8 µM (≈ 17.5 µg/mL); in test [2] it was 126 µM (≈ 85.3 µg/mL); in [3], 15.8 µM (≈ 10.7 µg/mL); in test [5], 15.8 µM (≈ 10.7 µg/mL); in test [12], 126 µM (≈ 85.3 µg/mL); in [7] it was 31.6 µM (≈ 21.4 µg/mL). Further, the minimal inhibitory concentration (MIC) in test [8], in [10] and in [11] was 15.8 µM (≈ 10.7 µg/mL) in each case. Also, the MIC entry in test [4] and in test [13] was “inactive” in each case.
As to `CC(=O)Nc1cc(C(=O)Nc2cc(C(=O)Nc3cc(C(=O)NCCCN(C)C)n(C)c3)n(C)c2)n(C)c1`, the minimal inhibitory concentration (MIC) in test [1] was 160 µM (≈ 81.7 µg/mL); in [2], 40 µM (≈ 20.4 µg/mL); in test [3] it was 160 µM (≈ 81.7 µg/mL); in test [5], 160 µM (≈ 81.7 µg/mL); in test [12] it was 160 µM (≈ 81.7 µg/mL); in test [8] it was 80 µM (≈ 40.8 µg/mL). Besides, the minimal inhibitory concentration (MIC) in test [9], in test [10] and in [11] was 160 µM (≈ 81.7 µg/mL) each time. Also, the MIC entry in test [4] and in test [14] was “inactive” in each case.
For the compound `CC(C)n1cc(NC(=O)c2cc(NCc3ccccc3)cn2C)cc1C(=O)Nc1cc(C(=O)NCCCN(C)C)n(C)c1`, the minimum inhibitory concentration (MIC) in [1] came to 73.5 µM (≈ 43.1 µg/mL); in test [3] it was 73.5 µM (≈ 43.1 µg/mL); in test [5], 147 µM (≈ 86.3 µg/mL); in test [7] it was 147 µM (≈ 86.3 µg/mL); in test [8], 147 µM (≈ 86.3 µg/mL); in [10], 147 µM (≈ 86.3 µg/mL). The compound further yielded an MIC in test [11] of 147 µM (≈ 86.3 µg/mL). Moreover, the MIC entry in test [4], in test [15], in test [6] and in test [13] was “inactive” in each case.
For the compound `CC(=O)Nc1cc(C(=O)Nc2cc(C(=O)Nc3cc(C(=O)NCCCN4CCCC4)n(C)c3)n(C)c2)n(C)c1`, the MIC in test [1] amounted to 153 µM (≈ 82.1 µg/mL); in [3] it was 76.9 µM (≈ 41.3 µg/mL); in test [5] it was 153 µM (≈ 82.1 µg/mL); in test [8], 153 µM (≈ 82.1 µg/mL); in test [9] it was 153 µM (≈ 82.1 µg/mL); in test [11], 153 µM (≈ 82.1 µg/mL). In addition, the MIC entry in test [16], in test [4], in test [15], in [6] and in test [14] was “inactive” throughout.
`CN(C)CCCNC(=O)c1cc(NC(=O)c2cc(NC(=O)c3cc(NC=O)cn3C)cn2C2CCCC2)cn1C`: the MIC entry in test [17], in test [4], in [6], in test [13] and in test [18] was “inactive” in each case. The MIC in test [2] was 75.3 µM (not active) (≈ 41.5 µg/mL); in test [3] it was 75.3 µM (≈ 41.5 µg/mL); in test [7] it was 75 µM (≈ 41.3 µg/mL); in [10], 75.3 µM (≈ 41.5 µg/mL); in test [11] it was 75 µM (≈ 41.3 µg/mL).
For the compound `CC(=O)Nc1cc(C(=O)Nc2cc(C(=O)Nc3cc(C(=O)NCCCN4CCN(C)CC4)n(C)c3)n(CCC(C)C)c2)n(C)c1`, the MIC result in test [17], in test [16], in test [4], in test [15], in test [14] and in test [13] was “inactive” throughout. Further, the MIC entry in test [19] was “inactive”. Besides, the MIC in [1], in test [3], in [12] and in test [8] was 136 µM (≈ 84.6 µg/mL) in each case.
Consider `CC(C)n1cc(NC(=O)c2cc(NC(=O)c3cc(NC=O)cn3C(C)C)cn2C(C)C)cc1C(=O)NCCCN(C)C`, for which the MIC in test [1] was 72 µM (≈ 41.8 µg/mL); in test [2] it was 144 µM (≈ 83.6 µg/mL); in test [3] it was 72 µM (≈ 41.8 µg/mL); in [5], 72 µM (≈ 41.8 µg/mL); in [12] it was 144 µM (≈ 83.6 µg/mL); in test [7], 144 µM (≈ 83.6 µg/mL). In addition, the minimal inhibitory concentration (MIC) in [8] came to 36 µM (≈ 20.9 µg/mL); in test [9], 36 µM (≈ 20.9 µg/mL); in test [10] it was 144 µM (≈ 83.6 µg/mL); in [11], 72 µM (≈ 41.8 µg/mL). Moreover, the MIC entry in test [4] is “inactive”.
With `CN[C@@H]1[C@H](O[C@H]2[C@H](O[C@H]3[C@H](O)[C@@H](O)[C@H](N=C(N)N)[C@@H](O)[C@@H]3N=C(N)N)O[C@@H](C)[C@]2(O)C=O)O[C@@H](CO)[C@H](O)[C@H]1O` [STREPTOMYCIN], in [7], the MIC worked out at 10.8 µM (≈ 6.28 µg/mL).
On to `CCC(C)n1ncn(-c2ccc(N3CCN(c4ccc(OC[C@H]5CO[C@](Cn6cncn6)(c6ccc(Cl)cc6Cl)O5)cc4)CC3)cc2)c1=O` (stereo partly specified) [ITRACONAZOLE], for which the minimum inhibitory concentration (MIC) in test [1] came out at 35.4 µM (≈ 25 µg/mL); in test [16], 35.4 µM (≈ 25 µg/mL); in test [5] it was 17.7 µM (≈ 12.5 µg/mL).
